Consider 18 molecules from PubChem BioAssay.

A short description of assay [1]: S. cerevisiae growth inhibition in permissive medium (OD615), pilot counter-assay for S. cerevisiae lifespan shortening project, permissive growth control (AID 705;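 active means growth inhibition above 25% in both replicates, a cutoff set 3 SD above the mean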). Conditions: OD615, 24 h, at 10 µM, hits give high values. Put shortly:
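System: S. cerevisiae with engineered DeaD lifespan system / Measured by: absorbance (optical density) at 615 nm / Read-out: reduction in yeast growth (OD615) / Times: 4 h cell pre-growth, 24 h exposure at 30 °C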

Assay [2] can be described thus: S. cerevisiae growth inhibition in restrictive medium, OD615, pilot screen, restrictive growth control, yeast lifespan reduction project (AID 706;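 active means growth inhibition above a set limit, 3 SD over mean compound inhibition, in both replicates, cut at about 43% in these data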;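 further: modified DeaD lifespan yeast strain shifted to restrictive glucose medium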). The following applies: OD615, 48 h, at 10 µM, hits give high values. Put shortly: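 System: Engineered S. cerevisiae DeaD strain | Buffer or medium: Glucose-based CSMM-D restrictive medium | Schedule: 4 h pre-incubation, 48 h exposure at 30 °C | Technique: Optical density at 615 nm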

The nature of assay [3]: doxorubicin toxicity protection in MRP-1 cells – H69AR cells, CellTiter-Glo, duplicate, MRP-1 activator project, pilot screen (AID 807;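 active means viability increase at or above a cutoff of the median across tested compounds plus 3 SD, cut at about 8.5% in these data, passing the limit was not always enough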;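 further: compound pretreatment 18-22 h then 72 h combined with doxorubicin; 0% = doxorubicin alone and 100% = vehicle without doxorubicin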). Conditions: H69AR viability with doxorubicin, CellTiter-Glo luminescence; at 10 µM; hits give high values.
A short description of assay [4]: viability of HCT116 without oncogenic beta-catenin – human colon tumor cells, pilot screen (AID 823).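 Further: 0% = wells killed by 20 µM Hyamine and 100% = untreated DMSO cell wells.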 Conditions: HCT116 beta-catenin knockout viability, CellTiter-Glo, 60 h; at 10 µM; hits give low values.
Assay [5] is described as follows: viability of PTEN-null HCT116 cells – cell-based, HCT116 clonal line, CellTiter-Glo, pilot screen (AID 824;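 active means viability at or below 27.92% in each of two runs, the all-compound median minus 4 SD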;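 further: 0% = 20 µM Hyamine control and 100% = vehicle cell control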). The following applies: HCT116 PTEN-deleted viability, 60 h, at 10 µM, hits give low values. Background: In ATP-based viability assays light output follows the ATP content of the culture.
Assay [6] can be described thus: RAM pathway blockade in budding yeast – dse1pr::URA3 reporter, 5-FOA selection, pilot screen (AID 869;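 active means inhibition over a set limit, the all-compound mean plus 3 SD, in both replicate runs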;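 further: 0% = DMSO wells with no growth and 100% = 10 µM 1-NA-PP1 with full growth; RAM network block rescues cells from 5-FOA so hits raise OD615 growth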). The following applies: S. cerevisiae dse1pr::URA3 5-FOA growth, OD615, 2 d; at 10 µM; hits give high values; strain carries analog-sensitive mutant Cbk1 kinase.
Assay [7] is described as follows: RAM signaling pathway blockade in yeast – S. cerevisiae, Pdr1DBD-CYC8 efflux-inhibited sensitized strain, primary screen (AID 1298;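 active means RAM network inhibition above 8.4% in each of two replicates, 3 SD over the compound average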;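 further: 0% = DMSO untreated cells without growth and 100% = 10 µM 1-NA-PP1 full growth; higher means more yeast growth rescued from 5-FOA killing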). The following applies: S. cerevisiae cbk1-as DSE1-URA3 strain, 5-FOA growth OD615, 2 d; at 50 µM; hits give high values.

What is called viability is a read-out of living cells in per cent, often relative to untreated cells. In general, inhibition refers to the drop in the measured response relative to a control, in per cent.

Values without a mark were called inactive. Inconclusive results are not listed. Calls of active or inactive are those of the source.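 How the source made its calls, unless noted: active means cell viability at or below a set limit in both duplicate runs, the limit being the all-compound median minus 4 SD (cut at about 23% in these data, passing the limit was not always enough); inconclusive means no clear call, values can overlap the other calls; inactive means the rest.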

In the case of `Cc1csc(NC(=O)C2CCCN(S(=O)(=O)c3cccnc3)C2)n1` (stereo unspecified), the results for the growth inhibition in assay [1] and in assay [2] were -7.25% and 1.94%, respectively. Moreover, in assay [3], the viability increase is -0.73%. Besides, the viability in assay [4] was 104%; in assay [5], 101%. The inhibition in assay [6] was 1.59%. In assay [7], the RAM network inhibition was 4.94%.
Turning to `COc1ccc(C(=O)c2c[nH]c3ccccc23)cc1`, the growth inhibition in assay [1] is -4.92%; in assay [2], 2.61%. In assay [3], the viability increase was -1.32%. For the same molecule, the values for the viability in assay [4] and in assay [5] were 101% and 96.4%, respectively. Moreover, the inhibition in assay [6] was 0.695%. Moreover, the RAM network inhibition in assay [7] was -1.45%.
For the molecule `CCOC(=O)c1cnc2c(C#N)c(C)nn2c1-c1ccccc1`, the growth inhibition in assay [1] is -5.3%; in assay [2], 0.945%. The viability increase in assay [3] is -0.99%. The viability in assay [4] is 94%; in assay [5], 92.7%. The inhibition in assay [6] is 1.69%. Moreover, in assay [7], the RAM network inhibition is 3.66%.
`CCOc1ccc(-n2c(Cc3cc(=O)[nH]c(=O)[nH]3)nnc2SCc2cccnc2)cc1`: the results for the growth inhibition in assay [1] and in assay [2] were 2.83% and 5.83%, respectively. Besides, in assay [3], the viability increase is 1.08%. For the same molecule, the figures for the viability in assay [4] and in assay [5] were 107% and 105%, respectively. The inhibition in assay [6] was 1.84%. In addition, in assay [7], the RAM network inhibition was 0.84%.
For the molecule `C=C(C)CSc1nc2c(c(=O)[nH]c(=O)n2C)n1CCC(C)C`, the values for the growth inhibition in assay [1] and in assay [2] were -17.9% and -22.9%, respectively. Besides, the viability increase in assay [3] was -2.5%. Also, the results for the viability in assay [4] and in assay [5] were 80.8% and 80.9%, respectively. The inhibition in assay [6] is 1.38%. Moreover, the RAM network inhibition in assay [7] was 1.85%.
With `COc1ccccc1-n1c(SC)nc(O)cc1=O`, the growth inhibition in assay [1] is 1.24%; in assay [2] it was -7.61%. For the same molecule, the viability increase in assay [3] is 0.84%. Besides, the viability in assay [4] is 105%; in assay [5] it was 99%. In assay [6], the inhibition was 2.01%. In addition, the RAM network inhibition in assay [7] was 4.2%.
For the molecule `Cc1ccc(C)c(NC(=O)CSc2nc3c(c(=O)n2C)SC(C)C3)c1` (stereo unspecified), the figures for the growth inhibition in assay [1] and in assay [2] were -3.99% and -8.3%, respectively. The viability increase in assay [3] is -3.24%. Moreover, the figures for the viability in assay [4] and in assay [5] were 83.2% and 90.8%, respectively. The inhibition in assay [6] was 0.5%. Further, the RAM network inhibition in assay [7] is 3.86%.
`CC(=O)Nc1ccc(S(=O)(=O)N2CCN(c3cccc(C)c3C)CC2)cc1`: the growth inhibition was -2.38% in assay [1] and -3.89% in assay [2]. Further, the viability increase in assay [3] is -6.76%. Further, the viability was 35.8% in assay [4] and 34.5% in assay [5]. The inhibition in assay [6] was 0.185%. Moreover, the RAM network inhibition in assay [7] was 0.9%.
Turning to `O=S(=O)(NC1CCCCC1)c1cccc(-c2nnc(-c3ccccc3)o2)c1`, the values for the growth inhibition in assay [1] and in assay [2] were -12.2% and -20.6%, respectively. Further, the viability increase in assay [3] was 0.12%. Besides, the values for the viability in assay [4] and in assay [5] were 88.7% and 81.2%, respectively. Moreover, the inhibition in assay [6] is 0.285%. In addition, the RAM network inhibition in assay [7] is 3.44%.
Take `CCc1ccccc1S(=O)(=O)Cc1ccc(C(=O)NCc2ccc3c(c2)OCO3)o1`: the growth inhibition was -12% in assay [1] and -13.8% in assay [2]. Also, in assay [3], the viability increase was -2.5%. The viability was 95.7% in assay [4] and 91.1% in assay [5]. Also, in assay [6], the inhibition was 1.87%. In addition, in assay [7], the RAM network inhibition was 7.83%.
Consider `O=C(Cn1c(=O)oc2cc(S(=O)(=O)N3CCOCC3)ccc21)N1CCc2ccccc2C1`, for which the growth inhibition is -5.1% in assay [1] and -8.57% in assay [2]. In addition, the viability increase in assay [3] was -2.45%. Moreover, the viability is 103% in assay [4] and 93.8% in assay [5]. In addition, in assay [6], the inhibition is 2.44%. The RAM network inhibition in assay [7] was 4.35%.
Take `CCOc1ccc(Cn2nnc(C(=O)NCCc3ccccc3)c2N)cc1`: the growth inhibition in assay [1] was 1.4%; in assay [2], 2.79%. The viability increase in assay [3] is 10.7% (active). Moreover, the viability in assay [4] was 96.9%; in assay [5] it was 89.9%. The inhibition in assay [6] is 2.5%. In addition, in assay [7], the RAM network inhibition was 4.53%.
As to `CCc1cccc(Nc2cc(C)nc3ncnn23)c1`, the growth inhibition in assay [1] was -5.35%; in assay [2], -1.55%. For the same molecule, in assay [3], the viability increase is -0.66%. The viability in assay [4] is 99.8%; in assay [5] it was 93%. In addition, the inhibition in assay [6] is 0.465%. For the same molecule, the RAM network inhibition in assay [7] is 6.68%.
In the case of `O=C1CCCCCN1CP(=O)(O)CCc1ccccc1`, the results for the growth inhibition in assay [1] and in assay [2] were -5.01% and -0.455%, respectively. Further, the viability increase in assay [3] was -0.2%. The viability was 100% in assay [4] and 104% in assay [5]. The inhibition in assay [6] is 1.19%. In addition, the RAM network inhibition in assay [7] was 0.42%.
Take `COc1cc(CCC(=O)N2CCN(c3ccc(N4CCOCC4)nn3)CC2)cc(OC)c1OC`: the growth inhibition in assay [1] is 7.64%; in assay [2], 14.6%. In addition, the viability increase in assay [3] was -1.86%. Besides, the viability is 106% in assay [4] and 112% in assay [5]. Moreover, in assay [6], the inhibition is 0.43%. In addition, the RAM network inhibition in assay [7] was 4.7%.
For the molecule `COc1ccc2c(c1)[nH]c1c(N3CCN(Cc4ccc5c(c4)OCO5)CC3)ncnc12`, the growth inhibition in assay [1] was -15.7%; in assay [2] it was -18.4%. The viability increase in assay [3] is -5.9%. In addition, the viability in assay [4] is 11.9% (active); in assay [5] it was 23.1% (active). Moreover, in assay [6], the inhibition was 2.08%. The RAM network inhibition in assay [7] is 5.66%.
For `COC(=O)C1CCN(C(c2ccc(OC)c(OC)c2)c2sc3nc(C)nn3c2O)CC1` (stereo unspecified), the results for the growth inhibition in assay [1] and in assay [2] were 7.23% and 4.6%, respectively. Also, in assay [3], the viability increase is 0.34%. The values for the viability in assay [4] and in assay [5] were 109% and 96.9%, respectively. In assay [6], the inhibition was -1.08%. In addition, the RAM network inhibition in assay [7] is 2.68%.
Consider `CCOc1ccc(-n2c(SCC(=O)Nc3nccs3)nc3c(c2=O)SCC3)cc1`, for which the results for the growth inhibition in assay [1] and in assay [2] were -7.92% and -5.48%, respectively. Besides, the viability increase in assay [3] is -0.41%. For the same molecule, the viability is 104% in assay [4] and 98.3% in assay [5]. Besides, the inhibition in assay [6] is 3.15%. In assay [7], the RAM network inhibition was 4.65%.
